High-throughput results from PubChem BioAssay.
Rows were chosen to be rich in hits. Some 3% of all compounds tested hit in one or more screens of this group.
MEKK2 WT-MEK5 – raises or lowers MEK5 binding to wildtype human MEKK2 PB1 domain; Q9Y2U5; bead flow cytometry, Alexa488-MEK5 binding to MEKK2 WT; actives lie on both sides; binding response (% of control), % at 10 µM; 1.1% of 290,000 active; AID 1531; in the data active = binding response below about 67% or above about 130%
UBC13 inh – inhibitors of human UBC13 polyubiquitin chain formation; 0.47% of 330,000 active; TR-FRET; inhibition, % at 20 µM; AID 485273; P61088; in the data active = inhibition above about 45%, passing the limit was not always enough
Target sequence (P61088 whole entry, looked up): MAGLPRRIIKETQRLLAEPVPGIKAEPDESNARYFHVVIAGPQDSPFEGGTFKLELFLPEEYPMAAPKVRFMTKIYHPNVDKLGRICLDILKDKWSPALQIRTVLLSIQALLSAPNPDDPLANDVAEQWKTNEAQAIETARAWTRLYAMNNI
UCH37 inh – blocks the human deubiquitinase UCH37; 0.33% of 330,000 active; purified proteasome/UCH37, Ub-AMC cleavage fluorescence; inhibition, % (concentration not given with the values); Q9Y5K5;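 active = mean inhibition over replicate wells above about 20%, limit read from the data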;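 note: 0% = compound-free wells with enzyme and 100% = wells lacking proteasome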
Target sequence (Q9Y5K5 whole entry, looked up): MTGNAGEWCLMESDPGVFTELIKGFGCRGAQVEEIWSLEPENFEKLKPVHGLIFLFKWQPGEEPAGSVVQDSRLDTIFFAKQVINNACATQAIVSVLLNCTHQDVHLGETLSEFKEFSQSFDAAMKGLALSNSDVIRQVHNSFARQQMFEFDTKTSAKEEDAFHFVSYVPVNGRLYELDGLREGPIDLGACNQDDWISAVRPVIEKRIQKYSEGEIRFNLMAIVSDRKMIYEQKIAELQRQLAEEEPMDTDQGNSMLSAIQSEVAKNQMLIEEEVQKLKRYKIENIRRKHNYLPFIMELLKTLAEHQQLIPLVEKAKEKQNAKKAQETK
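Signal – fluorescence, ex 355 nm, em 460 nm · System – Proteasome-bound UCH37 · Input – 0.15 nM proteasome as dispensed · Timing – 30 min preincubation with enzyme, 25 min cleavage at room temperature · Read-out basis – percent inhibition of cleavage signal versus uninhibited and no-proteasome wells · Medium – Tris-HCl pH 7.4 with ATP-MgCl2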
MEKK2mut PB1 HTS – signal of MEK5 binding to mutant human MEKK2 PB1 domain | bead flow cytometry, Alexa488-MEK5 binding to MEKK2 mutant | percent response, % at 10 µM | 0.35% of 290,000 active; in the data active = percent response above about 24%, passing the limit was not always enough
Apaf1 inhib – human Apaf-1 inhibition | O14727 | inhibition, % at 20 µM | reconstituted apoptosome caspase-3 activity, DEVD-Rh110 fluorescence | 0.71% of 330,000 active; active = inhibition of at least 40% at 20 µM;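 note: plate controls were DMSO wells for no effect and DEVD-CHO caspase inhibitor wells for full effect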
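System: Apoptosome proteins | Medium: Hepes pH 7.5 with detergent and BSA | Also added: Cytochrome c trigger plus (Z-DEVD)2-Rh110 caspase-3 substrate | Incubation: 30 min compound preincubation, 50 min activation, room temperature | Detection: Rhodamine 110 fluorescence at Ex 480/Em 540 nm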
MEKK3 PB1 HTS – raises or lowers MEK5 binding to the human MEKK3 PB1 domain | Q99759 | bead-based flow cytometry, Alexa488-MEK5 binding to MEKK3; actives lie on both sides; 0 = blocked by unlabeled MEK5, 100 = vehicle | binding response (% of control), % at 10 µM | 1.4% of 290,000 active;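 active = binding response more than 3 SD above or below the average of its plate-row segment, actives on both sides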;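 note: Alexa488 bead fluorescence after subtracting the streptavidin-only scavenger bead signal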
The depositor's hits bear a star; [ ] = another dose, or the depositor's remark.

COc1cc(/C=C2\S/C(=N/S(=O)(=O)c3ccccc3)NC2=O)c([N+](=O)[O-])cc1OC was read as MEKK2 WT-MEK5 101, UBC13 inh -8, UCH37 inh 23*, MEKK2mut PB1 HTS 1, Apaf1 inhib 12 and MEKK3 PB1 HTS 105.
CCOC(=O)N1CCN(C(=O)c2ccc3c(=O)n4c(nc3c2)CCCCC4)CC1 was read as MEKK2 WT-MEK5 101, UBC13 inh -2, UCH37 inh 29*, MEKK2mut PB1 HTS 0, Apaf1 inhib 0 and MEKK3 PB1 HTS 101.
CCOC(=O)/C(C#N)=C/c1cc2ccccc2nc1N1CCCCC1 was read as MEKK2 WT-MEK5 80, UBC13 inh -16, UCH37 inh 4, MEKK2mut PB1 HTS -5, Apaf1 inhib 4 and MEKK3 PB1 HTS 98.
Screening Cc1nc2nc(SCC(=O)NCCCN3CCCCCC3)nn2c(C)c1Cc1ccccc1 returned MEKK2 WT-MEK5 190*, UBC13 inh 36, UCH37 inh 2, MEKK2mut PB1 HTS 34*, Apaf1 inhib 12 and MEKK3 PB1 HTS 110.
Screening C[N+](C)(CCOc1ccccc1)Cc1ccccc1 (tested in a mixture with another compound) returned MEKK2 WT-MEK5 99, UBC13 inh -24, UCH37 inh 3, MEKK2mut PB1 HTS -2, Apaf1 inhib 7 and MEKK3 PB1 HTS 99.
`O=S(N1CCCCC1)C12CC3CC(CC(C3)C1)C2` (centres undefined) gave MEKK2 WT-MEK5 85, UBC13 inh -1, UCH37 inh 4, MEKK2mut PB1 HTS -11, Apaf1 inhib -10 and MEKK3 PB1 HTS 104.
`CC(C(=O)Nc1ccc([N+](=O)[O-])cc1)N1CCN(C/C=C/c2ccccc2)CC1` (centres undefined) gave MEKK2 WT-MEK5 106, UBC13 inh 18, UCH37 inh 5, MEKK2mut PB1 HTS 1, Apaf1 inhib 2 and MEKK3 PB1 HTS 104.
Screening CC(=O)OCC(=O)[C@@]12OC3(CCCC3)O[C@@H]1C[C@H]1[C@@H]3CCC4=CC(=O)C=C[C@]4(C)[C@@]3(F)[C@@H](O)C[C@@]12C returned MEKK2 WT-MEK5 -3.0*, UBC13 inh 9, UCH37 inh 2, MEKK2mut PB1 HTS 3, Apaf1 inhib 14 and MEKK3 PB1 HTS 85.
For N=C1C(c2ccccc2)=C(O)CN1c1cccc(S(=O)(=O)NCc2ccco2)c1 the results were MEKK2 WT-MEK5 98, UBC13 inh 0, UCH37 inh 4, MEKK2mut PB1 HTS -7, Apaf1 inhib -15 and MEKK3 PB1 HTS 99.
`CC(C)[C@H](CO)Nc1nc(Nc2ccc(Cl)c(C(=O)O)c2)c2ncn(C(C)C)c2n1` gave MEKK2 WT-MEK5 99, UBC13 inh 3, UCH37 inh 5, MEKK2mut PB1 HTS -6, Apaf1 inhib 44* and MEKK3 PB1 HTS 101.
CCN(CC)Cc1c(C(=O)NN=Cc2cccc(OCc3ccc(F)cc3)c2)nnn1-c1nonc1N was read as UCH37 inh 2.
Screening Cc1cc(C(=O)NN=Cc2c(C)nn(-c3ccccc3)c2Cl)n[nH]1 returned UCH37 inh 3.
`Brc1ccc(NN=C(N=Nc2nn[nH]n2)c2ccccc2)cc1` gave UCH37 inh 22*.
Screening COc1ccc(C(c2nnnn2C(C)C)N2CCN(C(=O)c3ccco3)CC2)cc1 (centres undefined) returned MEKK2 WT-MEK5 46*[inhibitor], UBC13 inh -9, UCH37 inh 0, MEKK2mut PB1 HTS -20, Apaf1 inhib 11 and MEKK3 PB1 HTS 53*[inhibitor].
`Cc1cc(-c2ccc(N=Nc3c(S(=O)(=O)O)cc4cc(S(=O)(=O)O)cc(N)c4c3O)c(C)c2)ccc1N=Nc1c(S(=O)(=O)O)cc2cc(S(=O)(=O)O)cc(N)c2c1O` gave UBC13 inh -19 and Apaf1 inhib 98*.
Screening CCN(CC)CCN(C(=O)/C=C/c1cccs1)c1nc2ccc(Cl)cc2s1 returned MEKK2 WT-MEK5 156*, UBC13 inh 17, UCH37 inh -3, MEKK2mut PB1 HTS 13, Apaf1 inhib 22 and MEKK3 PB1 HTS 103.
`CCOc1ccc2nc(Cl)c(C3CC(c4ccco4)=NN3S(C)(=O)=O)cc2c1` (centres undefined) gave MEKK2 WT-MEK5 7.0*, UBC13 inh -7, UCH37 inh -2, MEKK2mut PB1 HTS 0, Apaf1 inhib 6 and MEKK3 PB1 HTS 90.
For CSc1ccccc1NC(=O)c1cc(S(=O)(=O)N(C)C)ccc1N1CCCC1 the results were MEKK2 WT-MEK5 107, UBC13 inh 10, UCH37 inh 1, MEKK2mut PB1 HTS 5, Apaf1 inhib 52* and MEKK3 PB1 HTS 104.
For CC(=O)c1cccc(NC(=S)Nc2cccc3ccccc23)c1 the results were MEKK2 WT-MEK5 108, UBC13 inh -31, UCH37 inh 1, MEKK2mut PB1 HTS 8, Apaf1 inhib 81* and MEKK3 PB1 HTS 104.
Screening CC1CCCCC1NC(=O)Cn1c(=O)oc2cc(S(=O)(=O)N3CCCC3)ccc21 (centres undefined) returned MEKK2 WT-MEK5 97, UBC13 inh -3, UCH37 inh 8, MEKK2mut PB1 HTS -1, Apaf1 inhib 3 and MEKK3 PB1 HTS 94.
For CCOC(=O)c1c(C)oc2ccc(O)cc12 the results were MEKK2 WT-MEK5 94, UBC13 inh 25, UCH37 inh 5, MEKK2mut PB1 HTS 0, Apaf1 inhib 3 and MEKK3 PB1 HTS 105.
For Cc1nn(C(C)C(=O)NCCCN2CCCCCC2)c(=O)c2c1sc1ccccc12 (centres undefined) the results were MEKK2 WT-MEK5 162*, UBC13 inh 21, UCH37 inh -2, MEKK2mut PB1 HTS 27*, Apaf1 inhib 17 and MEKK3 PB1 HTS 107.
For COc1cccc(-c2noc(Cn3nc(C)c([N+](=O)[O-])c3C)n2)c1 the results were MEKK2 WT-MEK5 98, UBC13 inh -8, UCH37 inh 24*, MEKK2mut PB1 HTS -1, Apaf1 inhib 11 and MEKK3 PB1 HTS 97.
`COc1ccc(-n2c(C)ccc2-c2ccccc2)cn1` gave MEKK2 WT-MEK5 99, UBC13 inh 0, MEKK2mut PB1 HTS 1, Apaf1 inhib 8 and MEKK3 PB1 HTS 99.
For CCOc1cc(/C=C2\C(=O)N(c3ccc(C(N)=O)cc3)N=C2C)ccc1OC(=O)c1cccs1 the results were MEKK2 WT-MEK5 98, UBC13 inh -51, UCH37 inh 2, MEKK2mut PB1 HTS 8, Apaf1 inhib 93* and MEKK3 PB1 HTS 99.
Screening O=C(/C=C/c1cccc2ccccc12)NCCC1=CCCCC1 returned UBC13 inh 3, UCH37 inh -4 and Apaf1 inhib 5.
O=C(Nc1ccc(N2CCCCC2)cc1)c1cccnc1 was read as MEKK2 WT-MEK5 98, UBC13 inh 0, UCH37 inh 29*, MEKK2mut PB1 HTS 11, Apaf1 inhib -3 and MEKK3 PB1 HTS 103.
